Measured values reported in ChEMBL document CHEMBL3124843, “Synthesis, cytostatic, antimicrobial, and anti-HCV activity of 6-substituted 7-(het)aryl-7-deazapurine ribonucleosides” (J Med Chem, 2014).
Active and inactive are the calls of the source. How the calls were made is not given here.

Experiments:
[1] = Cytostatic activity against human CEM-DNR-bulk cells after 72 hrs by MTT assay; format: functional, cell-based
How it was run: (§1)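 IC50 is the concentration that cuts cell growth by 50%, read by quantitative metabolic MTT staining after a 3-day treatment. The resistant sublines were made by raising the concentration of the cytotoxic drug step by step. CEM-DNR-bulk (daunorubicin-selected) stably overexpresses mrp-1. K562-TAX (paclitaxel-selected) expresses only mdr-1. HCT116p53−/− carries null p53 alleles. BJ and MRC-5 are nonmalignant fibroblasts.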

Hepatitis C virus [2] = assay: Antiviral activity against Hepatitis C virus subtype 2a infected in human HuH7 cells; format: functional, organism-based, Hepacivirus hominis; details: genotype 2a, Huh-7
Staphylococcus aureus [3] = assay: Antibacterial activity against methicillin-resistant Staphylococcus aureus MRSA 4591 after 24 hrs; format: functional, organism-based
Pseudomonas aeruginosa [4] = assay: Antibacterial activity against multi-resistant Pseudomonas aeruginosa A/16575 after 24 hrs; format: functional, organism-based
Enterococcus faecalis = assay: Antibacterial activity against Enterococcus faecalis CCM 4224 after 24 hrs; format: functional, organism-based
K562 [5] = assay: Cytostatic activity against human K562 cells after 72 hrs by MTT assay; format: functional, cell-based; details: K562, 72 h; how it was run: as §1
Candida parapsilosis = assay: Antifungal activity against Candida parapsilosis after 48 hrs; format: functional, organism-based
Escherichia coli [6] = assay: Antibacterial activity against Escherichia coli CCM 3954 after 24 hrs; format: functional, organism-based
Escherichia coli [7] = assay: Antibacterial activity against multi-resistant Escherichia coli C/16702 after 24 hrs; format: functional, organism-based
HCT-116 [8] = assay: Cytostatic activity against human HCT116 cells after 72 hrs by MTT assay; format: functional, cell-based; details: HCT-116, 72 h; how it was run: as §1
MRC5 = assay: Cytostatic activity against human MRC5 cells after 72 hrs by MTT assay; format: ADME, cell-based; details: MRC5, 72 h; how it was run: as §1
Hepatitis C virus [9] = assay: Antiviral activity against Hepatitis C virus subtype 1b infected in human HuH7 cells; format: functional, organism-based, Hepacivirus hominis; details: genotype 1b, Huh-7
HCT-116 [10] = assay: Cytostatic activity against p53-deficient human HCT116 cells after 72 hrs by MTT assay; format: functional, cell-based; details: HCT-116, 72 h; how it was run: as §1
[11] = tested on: Staphylococcus haemolyticus; assay: Antibacterial activity against methicillin-resistant Staphylococcus haemolyticus A/16568 after 24 hrs; format: functional, organism-based
A549 = assay: Cytostatic activity against human A549 cells after 72 hrs by MTT assay; format: functional, cell-based; details: A549, 72 h; how it was run: as §1
Candida tropicalis = assay: Antifungal activity against Candida tropicalis after 48 hrs; format: functional, organism-based
[12] = Cytotoxicity against human HuH7 cells infected with Hepatitis C virus subtype 2a; format: cell-based, Huh-7
Candida albicans = assay: Antifungal activity against Candida albicans after 48 hrs; format: functional, organism-based
HL-60 = assay: Antiproliferative activity against human HL60 cells after 72 hrs by XTT assay; format: functional, cell-based; details: HL-60, 72 h
How it was run: (§2)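 Antiproliferative test on HL-60 promyelocytic leukemia and HeLa S3 cervical carcinoma cells growing in liquid suspension.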

Pichia kudriavzevii = assay: Antifungal activity against Candida crusei after 48 hrs; format: functional, organism-based
Pseudomonas aeruginosa [13] = assay: Antibacterial activity against Pseudomonas aeruginosa CCM 3955 after 24 hrs; format: functional, organism-based
[14] = Cytotoxicity against human HuH7 cells infected with Hepatitis C virus subtype 1b; format: cell-based, Huh-7
BJ = assay: Cytostatic activity against human BJ cells after 72 hrs by MTT assay; format: ADME, cell-based; how it was run: as §1
HepG2 = assay: Antiproliferative activity against human HepG2 cells after 72 hrs by XTT assay; format: functional, cell-based; details: HepG2, 72 h
Staphylococcus aureus [15] = assay: Antibacterial activity against Staphylococcus aureus CCM 3953 after 24 hrs; format: functional, organism-based
K562 [16] = assay: Cytostatic activity against paclitaxel-resistant human K562 cells after 72 hrs by MTT assay; format: functional, cell-based; details: K562, 72 h; how it was run: as §1
CCRF-CEM = assay: Cytostatic activity against human CCRF-CEM cells after 72 hrs by MTT assay; format: functional, cell-based; how it was run: as §1
[17] = Antiproliferative activity against human HeLaS3 cells after 72 hrs by XTT assay; format: functional, cell-based; details: HeLa S3, 72 h; how it was run: as §2

| SMILES | IC50 [1] | EC50 (Hepatitis C virus [2]) | Activity (Staphylococcus aureus [3]) | Activity (Pseudomonas aeruginosa [4]) | Activity (Enterococcus faecalis) | IC50 (K562 [5]) | Activity (Candida parapsilosis) | Activity (Escherichia coli [6]) | Activity (Escherichia coli [7]) | IC50 (HCT-116 [8]) | IC50 (MRC5) | EC50 (Hepatitis C virus [9]) | IC50 (HCT-116 [10]) | Activity [11] | IC50 (A549) | Activity (Candida tropicalis) | CC50 [12] | Activity (Candida albicans) | IC50 (HL-60) | Activity (Pichia kudriavzevii) | further results |
| --- | --- | --- | --- | --- | --- | --- | --- | --- | --- | --- | --- | --- | --- | --- | --- | --- | --- | --- | --- | --- | --- |
| Nc1nc2c(c(-c3ccco3)cn2[C@@H]2O[C@H](CO)[C@@H](O)[C@H]2O)c(=O)[nH]1 | > 20 µM | > 44 µM | inactive | inactive | inactive | > 20 µM | inactive | inactive | inactive | > 20 µM | > 100 µM | > 44 µM | > 20 µM | inactive | > 20 µM | inactive | > 44 µM | inactive | > 20 µM | inactive | Activity (Pseudomonas aeruginosa [13]): inactive; CC50 [14]: > 44 µM; IC50 (BJ): > 100 µM; IC50 (HepG2): > 20 µM; Activity (Staphylococcus aureus [15]): inactive; IC50 (K562 [16]): > 20 µM; IC50 (CCRF-CEM): > 20 µM; IC50 [17]: > 20 µM |
| Cc1nc(N)c2c(-c3cc4ccccc4o3)cn([C@@H]3O[C@H](CO)[C@@H](O)[C@H]3O)c2n1 | 6.31 µM | 18.2 µM | inactive | inactive | inactive | 15.7 µM | inactive | inactive | inactive | > 20 µM | 91.8 µM | 6.14 µM | 13.1 µM | inactive | > 20 µM | inactive | 39.1 µM | inactive | > 20 µM | inactive | Activity (Pseudomonas aeruginosa [13]): inactive; CC50 [14]: 39.2 µM; IC50 (BJ): > 100 µM; IC50 (HepG2): > 20 µM; Activity (Staphylococcus aureus [15]): inactive; IC50 (K562 [16]): 4.99 µM; IC50 (CCRF-CEM): > 20 µM; IC50 [17]: > 20 µM |
| Nc1nc(N)c2c(-c3ccsc3)cn([C@@H]3O[C@H](CO)[C@@H](O)[C@H]3O)c2n1 | > 20 µM | > 44 µM | inactive | inactive | inactive | > 20 µM | inactive | inactive | inactive | > 20 µM | > 100 µM | > 44 µM | > 20 µM | inactive | > 100 µM | inactive | > 44 µM | inactive | > 20 µM | inactive | Activity (Pseudomonas aeruginosa [13]): inactive; CC50 [14]: > 44 µM; IC50 (BJ): > 100 µM; IC50 (HepG2): > 20 µM; Activity (Staphylococcus aureus [15]): inactive; IC50 (K562 [16]): > 20 µM; IC50 (CCRF-CEM): > 20 µM; IC50 [17]: > 20 µM |
| Nc1nc2c(c(-c3ccoc3)cn2[C@@H]2O[C@H](CO)[C@@H](O)[C@H]2O)c(=O)[nH]1 | 15 µM | 40.7 µM | inactive | inactive | inactive | 19.6 µM | inactive | inactive | inactive | 14.2 µM | 86.1 µM | 25.7 µM | 17.6 µM | inactive | > 20 µM | inactive | > 44 µM | inactive | > 15 µM | inactive | Activity (Pseudomonas aeruginosa [13]): inactive; CC50 [14]: > 44 µM; IC50 (BJ): 21.5 µM; IC50 (HepG2): > 20 µM; Activity (Staphylococcus aureus [15]): inactive; IC50 (K562 [16]): 12.5 µM; IC50 (CCRF-CEM): 17.9 µM; IC50 [17]: 10.7 µM |
| Cc1ncnc2c1c(-c1ccoc1)cn2[C@@H]1O[C@H](CO)[C@@H](O)[C@H]1O | > 20 µM | > 44 µM | inactive | inactive | inactive | > 20 µM | inactive | inactive | inactive | > 20 µM | 98.3 µM | 4.43 µM | > 20 µM | inactive | > 20 µM | inactive | > 44 µM | inactive | > 15 µM | inactive | Activity (Pseudomonas aeruginosa [13]): inactive; CC50 [14]: > 44 µM; IC50 (BJ): 89.2 µM; IC50 (HepG2): 5.32 µM; Activity (Staphylococcus aureus [15]): inactive; IC50 (K562 [16]): > 20 µM; IC50 (CCRF-CEM): > 20 µM; IC50 [17]: > 20 µM |
